Calls of active or inactive are those of the source. The calls are words filed in the database; no cut-off is given here.

Assay [1] has as its system NCI-H460. In words: Growth inhibition of human NCI-H460 cells up to 30 uM after 48 hrs by MTT assay. Type of assay: functional, cell-based. The essentials: (§1)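 Adherent cells grown with 10% FBS, 2 mM L-glutamine and penicillin/streptomycin at 37 °C, 5% CO2. Seeded at 3000 cells/well and attached for 18 h. Compound added at a final 30 μM in 1% DMSO for 48 h. MTT then added (final 0.5 mg/mL) for 4 h, formazan dissolved in DMSO, absorbance read at 580 nm. Negative control 1% DMSO, doxorubicin positive control. Run in duplicate. IC50 versus negative control.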

The test system of assay [2] is Escherichia coli. In words: Antibacterial activity against Escherichia coli ATCC 25922 up to 30 uM after 24 hrs by spectrophotometric method. Format: functional, organism-based. In a few lines: (§2)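 Bacteria grown on tryptic soy agar at 37 °C for 24 h. One colony moved to tryptic soy broth and adjusted to 10^4−10^5 CFU/mL. Compound in DMSO, diluted with water to a 600 μM stock in 20% DMSO, then added to broth at a final 30 μM in 1% DMSO. Incubated 37 °C for 24 h, OD600 read. Rifampicin positive control. IC50 taken as 50% growth inhibition.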

The subject of assay [3] is Staphylococcus aureus. In words: Antibacterial activity against Staphylococcus aureus ATCC 25923 up to 30 uM after 24 hrs by spectrophotometric method. Format: functional, organism-based. In a few lines:
as §2

Assay [4] concerns SW-620. In words: Growth inhibition of human SW620 cells up to 30 uM after 48 hrs by MTT assay. Type of assay: functional, cell-based. In a few lines:
as §1
For orientation: Tetrazolium assays rely on reduction of a dye to a coloured formazan, in cell work by metabolically active cells.

For assay [5], the system named is Bacillus spizizenii. As to the kind of experiment: Antibacterial activity against Bacillus subtilis ATCC 6633 up to 30 uM after 24 hrs by spectrophotometric method. Type of assay: functional, organism-based. The essentials:
as §2

Assay [6] is described as follows: Inhibition of DNA polymerase (unknown origin). On the set-up: species or system Homo sapiens.
In assay [7] the test system is HeLa. As to the kind of experiment: Growth inhibition of human HeLa cells. The following applies: read-out: LD50 (the source's name). Format: functional.
Assay [8] has as its system MCF7. As to the kind of experiment: Growth inhibition of human MCF7 cells. The conditions noted are these: read-out: LD50 (the source's name). Format: functional.

Turning to `CC(=O)OCC1=C[C@H](/C=C(\CO)C(=O)O)[C@@H](C(C)C)CC1`, the “growth inhibition (GI)” value in assay [1] and in assay [4] was “inactive” throughout. Further, the outcome in assay [2], in assay [3] and in assay [5] was inactive.
Consider `CC(C)[C@H]1CC[C@@](O)(COC(=O)/C(=C/[C@H]2C3=C(CC[C@@H]2C(C)C)COC3=O)CO)[C@@H](C(=O)O)[C@@H]1/C=C(\CO)C(=O)O`, for which the “growth inhibition (GI)” value in assay [1] and in assay [4] was “inactive” each time. Moreover, the result in assay [2], in assay [3] and in assay [5] was inactive.
On to `CC(=O)OC/C(=C\[C@H]1C=C(CO)CC[C@@H]1C(C)C)C(=O)O`, for which the “growth inhibition (GI)” value in assay [1] and in assay [4] was “inactive” throughout. For the same compound, the result in assay [2], in assay [3] and in assay [5] was inactive.
For `CC(C)[C@H]1CC[C@@]2(OC(=O)/C(=C/[C@H]3C4=C(CC[C@@H]3C(C)C)COC4=O)CO)COC(=O)[C@H]2[C@@H]1/C=C(\CO)C(=O)O`, the “growth inhibition (GI)” value in assay [1] and in assay [4] was “inactive” throughout. Also, the result in assay [2], in assay [3] and in assay [5] was inactive.
The term IC50 denotes the concentration that gives 50% inhibition. The low end stands for inhibition by little substance, the high end for a need for much substance. `CC(C)C1CCC(O)(COC(=O)C2=CC3C(C(C)C)CCC4(CO4)C3C(=O)OC2)C2C(=O)OCC(C(=O)O)=CC12` (stereo not drawn) displayed an IC50 in assay [6] of 30.8 µM. In addition, the CC50 in assay [7] turned out to be 33 µM; in assay [8], 31.6 µM.
`CC(C)[C@H]1CC[C@@](O)(COC(=O)/C(=C/[C@@H]2[C@@H](C(C)C)CC[C@@]3(O)COC(=O)[C@@H]23)CO)[C@H]2C(=O)OCC(C(=O)O)=C[C@H]12`: the “growth inhibition (GI)” value in assay [1] and in assay [4] was “inactive” throughout. Also, the outcome in assay [2], in assay [3] and in assay [5] was inactive.
On to `CC(C)[C@H]1CC[C@@](O)(COC(=O)/C(=C/[C@H]2C=C(CO)CC[C@@H]2C(C)C)CO)[C@H]2C(=O)OCC(C(=O)O)=C[C@H]12`, for which the “growth inhibition (GI)” value in assay [1] and in assay [4] was “inactive” each time. Moreover, the result in assay [2], in assay [3] and in assay [5] was inactive.
On to `CC(C)[C@H]1CC[C@@](O)(COC(=O)C2=C[C@H]3[C@@H](OC2)[C@H](CO)CC[C@@H]3C(C)C)[C@H]2C(=O)OCC(C(=O)O)=C[C@H]12`, for which the “growth inhibition (GI)” value in assay [1] and in assay [4] was “inactive” in each case. For the same compound, the result in assay [2], in assay [3] and in assay [5] was inactive.
In the case of `CC(C)[C@H]1CCC(CO)=C[C@@H]1/C=C(\CO)C(=O)O`, the “growth inhibition (GI)” value in assay [1] and in assay [4] was “inactive” in each case. Moreover, the outcome in assay [2], in assay [3] and in assay [5] was inactive.
For `CC(C)[C@H]1CC[C@@]2(OC(=O)/C(=C/[C@H]3C=C(CO)CC[C@@H]3C(C)C)CO)COC(=O)[C@H]2[C@@H]1/C=C(\CO)C(=O)O`, the “growth inhibition (GI)” value in assay [1] and in assay [4] was “inactive” throughout. In addition, the outcome in assay [2], in assay [3] and in assay [5] was inactive.
In the case of `CC(C)[C@H]1CC[C@@](O)(COC(=O)/C(=C/[C@H]2C3=C(CC[C@@H]2C(C)C)COC3=O)CO)[C@H]2C(=O)OCC(C(=O)O)=C[C@H]12`, the “growth inhibition (GI)” value in assay [1] and in assay [4] was “inactive” each time. For the same compound, the outcome in assay [2], in assay [3] and in assay [5] was inactive.

Values taken from ChEMBL document CHEMBL4371093, “Divirensols: Sesquiterpene Dimers from the Australian Termite Nest-Derived Fungus Trichoderma virens CMB-TN16” (J Nat Prod, 2019).
